Here are results for two molecules from ChEMBL document CHEMBL4373712, “Bioactivatable Pseudotripeptidization of Cyclic Dipeptides To Increase the Affinity toward Oligopeptide Transporter 1 for Enhanced Oral Absorption: An Application to Cyclo(l-Hyp-l-Ser) (JBP485)” (J Med Chem, 2019).

A short description of data set [1]: Cmax in Sprague-Dawley rat at 12 mg/kg, po by UPLC-MS/MS analysis. In kind it is ADME, organism-based. The arrangement: dose 12 mg/kg, route oral. The settings on record: in vivo. The essentials: (§1)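 Male SD rats, 200-250 g, fasted 12 h with water, n=6. Oral dose of 12 mg/kg as JBP485 equivalent; dose-effect arms at 12 and 100 mg/kg. JBP485 given iv at 6 mg/kg as the reference. Jugular blood taken at 0.083-10 h. Plasma JBP485 by UPLC-MS/MS. Absolute F = (AUCpo×Div)/(AUCiv×Dpo)×100%, using AUC0-t.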

In data set [2] the test system is Rattus norvegicus. The experiment in a line: Anti-hepatitis activity in ANIT-induced Sprague-Dawley rat model of liver injury assessed as reduction in serum aspartate aminotransferase level at 6.25 to 12.5 mg/kg, ip administered 30 mins prior to ANIT challenge and subsequent dosing at 8, 22, 32, and 46 hrs post ANIT challenge and measured 48 hrs post ANIT challenge. Type of data set: functional, organism-based. The essentials:
(§2)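 ANIT (50 mg/kg ip, olive oil) cholestatic liver injury in male SD rats, 6 per group. Oral or ip dosing (UDCA 100 mg/kg po in CMC-Na) at 30 min before and 8, 22, 32 and 46 h after ANIT. Serum collected at 48 h from the abdominal aorta; ALT and AST activities measured with kits.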

For data set [3], the system named is Rattus norvegicus. The experiment in a line: Anti-hepatitis activity in ANIT-induced Sprague-Dawley rat model of liver injury assessed as reduction in serum alanine aminotransferase level at 6.25 to 25 mg/kg, po administered 30 mins prior to ANIT challenge and subsequent dosing at 8, 22, 32, and 46 hrs post ANIT challenge and measured 48 hrs post ANIT challenge. In kind it is functional, organism-based. The essentials: as §2

Data set [4] in a line: AUC (0 to t) in Beagle dog at 12 mg/kg, po by UPLC-MS/MS analysis. The settings on record: in vivo. In kind it is ADME, organism-based, Canis lupus familiaris. The essentials: (§3)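 Male beagle dogs, 2 years old, 8-10 kg, n=6. Single oral dose of 12 mg/kg (prodrug dosed as JBP485 equivalent) given in aqueous solution. Jugular venipuncture blood taken at 0.167-8 h into sodium heparin tubes. Plasma JBP485 measured by UPLC-MS/MS; AUC0-t and Cmax from the concentration-time profiles.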

The nature of data set [5]: AUC (0 to t) in Sprague-Dawley rat at 6 mg/kg, iv by UPLC-MS/MS analysis. Type of data set: ADME, organism-based. The settings on record: in vivo. The essentials:
as §1

Data set [6] is described as follows: Tmax in Sprague-Dawley rat assessed as JBP485 level at 12 mg/kg, po by LC-MS/MS analysis. In kind it is ADME, organism-based. The settings on record: in vivo. The essentials:
(§4)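 Male SD rats (200–250 g) fasted 12 h, given JBP485 or prodrug (calculated as JBP485) orally at 12 or 100 mg/kg. Jugular blood sampled 0.083–10 h, plasma JBP485 by UPLC-MS/MS; n=6.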

A short description of data set [7]: Oral bioavailability in Sprague-Dawley rat at 12 mg/kg by UPLC-MS/MS analysis. In kind it is ADME, organism-based. The settings on record: in vivo. The essentials:
as §1

The test system of data set [8] is Rattus norvegicus. The experiment in a line: Anti-hepatitis activity in ANIT-induced Sprague-Dawley rat model of liver injury assessed as reduction in serum aspartate aminotransferase level at 6.25 to 25 mg/kg, po administered 30 mins prior to ANIT challenge and subsequent dosing at 8, 22, 32, and 46 hrs post ANIT challenge and measured 48 hrs post ANIT challenge. In kind it is functional, organism-based. The essentials:
as §2

Data set [9] can be described thus: Terminal half-life in Sprague-Dawley rat at 12 mg/kg, po by UPLC-MS/MS analysis. Type of data set: ADME, organism-based. To be noted: in vivo, read-out: beta t1/2 (converted). The essentials:
(§5)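 Fasted male SD rats (200–250 g), oral 12 mg/kg (prodrugs calculated as JBP485). Jugular blood 0.083–10 h, centrifuged, plasma JBP485 by UPLC-MS/MS; n=6.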

A short description of data set [10]: Cmax in Beagle dog at 12 mg/kg, po by UPLC-MS/MS analysis. In kind it is ADME, organism-based, Canis lupus familiaris. The arrangement: dose 12 mg/kg, route oral. To be noted: in vivo. The essentials: as §3
Data set [11] is described as follows: Cmax in Sprague-Dawley rat assessed as JBP485 level at 100 mg/kg, po by LC-MS/MS analysis. In kind it is ADME, organism-based. The arrangement: dose 100 mg/kg, route oral. The settings on record: in vivo. The essentials:
as §1

Data set [12] concerns Rattus norvegicus. The experiment in a line: Anti-hepatitis activity in ANIT-induced Sprague-Dawley rat model of liver injury assessed as reduction in liver necrosis at 6.25 to 25 mg/kg, po administered 30 mins prior to ANIT challenge and subsequent dosing at 8, 22, 32, and 46 hrs post ANIT challenge and measured 48 hrs post ANIT challenge by H and E staining-based assay. In kind it is functional, organism-based. The essentials:
(§6)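 ANIT 50 mg/kg ip liver-injury model in male SD rats, 6 per group. Oral or ip treatment at 30 min before and 8, 22, 32 and 46 h after ANIT. Liver excised at 48 h, fixed in 4% formalin, stained with H&E, and examined microscopically for hepatocellular edema and necrosis.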

The subject of data set [13] is Rattus norvegicus. Briefly: Anti-hepatitis activity in ANIT-induced Sprague-Dawley rat model of liver injury assessed as reduction in serum alanine aminotransferase level at 6.25 to 12.5 mg/kg, ip administered 30 mins prior to ANIT challenge and subsequent dosing at 8, 22, 32, and 46 hrs post ANIT challenge and measured 48 hrs post ANIT challenge. In kind it is functional, organism-based. The essentials:
as §2

Data set [14] in a line: Tmax in Sprague-Dawley rat assessed as JBP485 level at 100 mg/kg, po by LC-MS/MS analysis. Type of data set: ADME, organism-based. The settings on record: in vivo. The essentials: as §4
The nature of data set [15]: Terminal half-life in Sprague-Dawley rat assessed as JBP485 level at 12 mg/kg equiv of JBP485 administered orally by UPLC-MS/MS analysis. In kind it is ADME, organism-based. To be noted: in vivo, po. The essentials:
as §5

Data set [16] in a line: Cmax in Sprague-Dawley rat assessed as JBP485 level at 12 mg/kg equiv of JBP485 administered orally by UPLC-MS/MS analysis. In kind it is ADME, organism-based. The arrangement: dose 12 mg/kg, route oral. To be noted: in vivo, po. The essentials:
as §1

Data set [17] is described as follows: AUC (0 to t) in Beagle dog assessed as JBP485 level at 12 mg/kg equiv of JBP485 administered orally by UPLC-MS/MS analysis. To be noted: in vivo, po. In kind it is ADME, organism-based, Canis lupus familiaris. The essentials:
as §3

In data set [18] the test system is Rattus norvegicus. The experiment in a line: Anti-hepatitis activity in ANIT-induced Sprague-Dawley rat model of liver injury assessed as reduction in serum alanine aminotransferase level at 3.125 to 25 mg/kg, po administered 30 mins prior to ANIT challenge and subsequent dosing at 8, 22, 32, and 46 hrs post ANIT challenge and measured 48 hrs post ANIT challenge. In kind it is functional, organism-based. The essentials:
as §2

Data set [19] in a line: Tmax in Beagle dog assessed as JBP485 level at 12 mg/kg equiv of JBP485 administered orally by UPLC-MS/MS analysis. In kind it is ADME, organism-based, Canis lupus familiaris. The settings on record: in vivo, po. The essentials:
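Male beagle dogs, 2 years old, 8–10 kg, dosed orally at 12 mg/kg (prodrug calculated as JBP485) in aqueous solution. Jugular blood taken 0.167–8 h into heparin, centrifuged, plasma JBP485 by UPLC-MS/MS; n=6.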

The nature of data set [20]: Ratio of half-life in pH 7.2 phosphate buffer to half-life in Sprague-Dawley rat liver homogenates. Type of data set: ADME, tissue-based. To be noted: tissue homogenate.
The nature of data set [21]: Cmax in Beagle dog assessed as JBP485 level at 12 mg/kg equiv of JBP485 administered orally by UPLC-MS/MS analysis. In kind it is ADME, organism-based, Canis lupus familiaris. The arrangement: dose 12 mg/kg, route oral. The settings on record: in vivo, po. The essentials: as §3
Data set [22] concerns Rattus norvegicus. The experiment in a line: Anti-hepatitis activity in ANIT-induced Sprague-Dawley rat model of liver injury assessed as reduction in hepatocellular edema at 3.125 to 25 mg/kg, po administered 30 mins prior to ANIT challenge and subsequent dosing at 8, 22, 32, and 46 hrs post ANIT challenge and measured 48 hrs post ANIT challenge by H and E staining-based assay. In kind it is functional, organism-based. The essentials: as §6

Data set [23] in a line: AUC (0 to t) in Sprague-Dawley rat assessed as JBP485 level at 12 mg/kg equiv of JBP485 administered orally by UPLC-MS/MS analysis. The settings on record: in vivo, po. Type of data set: ADME, organism-based. The essentials:
as §1

Activity calls are given as the source filed them. The rule behind the calls is not given here.

The term Tmax denotes the time at which the peak concentration occurs. By bioavailability is commonly meant dose-corrected exposure relative to a reference, in per cent. A high value points to much systemic uptake. For the molecule `O=C1N[C@@H](CO)C(=O)N2C[C@H](O)C[C@@H]12`, the Cmax turned out to be 27.8 µM in data set [1], 26.65 nM/ml in data set [10] and 95.96 nM/ml in data set [11]. Further, the outcome in the data set with Rattus norvegicus [2], in the data set on Rattus norvegicus [3], with Rattus norvegicus [8], in the data set with Rattus norvegicus [12] and in the data set with Rattus norvegicus [13] was Active. In addition, the AUCt came out at 89.15 nM/ml.hr in [4] and 194 µM·h in data set [5]. The Tmax in data set [6] was found to be 1.25 h; in data set [14] it was 1.5 h. In data set [7], this molecule registered a bioavailability of 21%. The half-life in data set [9] was 2.12 h.

For `CC(C)[C@H](N)C(=O)OC[C@@H]1NC(=O)[C@@H]2C[C@@H](O)CN2C1=O`, the “beta t1/2” value in data set [15] amounted to 2.11 h. The Cmax in data set [16] turned out to be 113 µM; in [21], 85.9 nM/ml. The AUCt in data set [17] is listed as 233.25 nM/ml.hr; in data set [23], 194.47 nM/ml.hr. In addition, the result in the data set on Rattus norvegicus [18] and in the data set with Rattus norvegicus [22] was Active. In data set [19], the Tmax amounted to 0.58 h. Also, the Ratio in data set [20] is 3 to 35.
